Holding throughout (type): functional, Heart
What all share (settings): route intraperitoneal

Test [1] concerns Rattus norvegicus. Put plainly: Cardioprotective effect in Langendorff perfused Wistar rat hearts assessed as ischemic damage measured by rate-pressure product-120 at 40 mg/kg, ip. The method, boiled down: (§1)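 Rats pretreated intraperitoneally (test agents 40 mg/kg; reference agents 40 or 1 mg/kg); hearts isolated and Langendorff-perfused through an ischemia-reperfusion cycle. Rate-pressure product at 120 min reperfusion expressed as % of the last preischemic minute. After reperfusion, TTC staining of left ventricle (necrotic white/pale pink, healthy red); injured area given as % of total area. Mean ± SE, n = 4-6 experiments.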

Test [2] deals with Rattus norvegicus. Put plainly: Cardioprotective effect in Langendorff perfused Wistar rat hearts assessed as ratio for ischemic injured area to total area at 40 mg/kg, ip. The method, boiled down: as §1
Test [3] has as its system Rattus norvegicus. Put plainly: Cardioprotective effect in Langendorff perfused Wistar rat hearts assessed as ratio for ischemic injured area to total area at 1 mg/kg, ip. The method, boiled down:
as §1

Test [4] has as its system Rattus norvegicus. Description: Cardioprotective effect in Langendorff perfused Wistar rat hearts assessed as ischemic damage measured by rate-pressure product-120 at 1 mg/kg, ip. The method, boiled down: as §1

As for `CC(=O)Nc1ccc(CN2C[C@]3(CC(C)(C)Oc4ccccc43)OCC2=O)cc1`, the Activity with Rattus norvegicus [1] came to 27%; in the test with Rattus norvegicus [2], 35%.
Taken in the same sequence, the figures for `CC(=O)Nc1ccc(CN2CC3(CC(C)(C)Oc4ccccc43)OCC2=O)cc1` (racemic) were 59% and 22%.
Turning to `CC1(C)Oc2ccc(C#N)cc2C(N2CCCC2=O)C1O` (stereo not given) [CROMAKALIM], the Activity stood at 23% in the test with Rattus norvegicus [3] and 86% in the test with Rattus norvegicus [4].
For the compound `CC(=O)Nc1ccc(CN2C[C@@]3(CC(C)(C)Oc4ccccc43)OCC2=O)cc1`, the Activity in the test with Rattus norvegicus [1] is given as 64%; in the test with Rattus norvegicus [2] it was 16%.
As for `CC1=Nc2ccc(Cl)cc2S(=O)(=O)N1` [DIAZOXIDE], the Activity was 45% in the test on Rattus norvegicus [1] and 25% in the test with Rattus norvegicus [2].

The values are drawn from ChEMBL document CHEMBL1140947, “Enantioselectivity in cardioprotection induced by (S)- (-)-2,2-dimethyl-N-(4'-acetamido-benzyl)-4-spiromorpholone-chromane” (2009).
